Test results published in ChEMBL document CHEMBL4400516, “A novel cereblon modulator for targeted protein degradation” (Eur J Med Chem, 2019).
The source made the active and inactive calls. The rule behind the calls is not given here.

Assays:
[1] = target: T1, Protein cereblon/Bromodomain-containing protein 4 (Homo sapiens, UniProt O60885+Q96SW2); experiment: Induction of CRBN-mediated BRD4 degradation in human 22RV1 cells measured after 24 hrs by immunoblotting analysis; type: cell-based
[2] = system: NCI-H929; experiment: Antiproliferative activity against human NCI-H929 cells after 72 hrs by WST-1 assay; type: functional; settings: NCI-H929, 72 h
How it was run: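 NCI-H929 myeloma cells (RPMI-1640, 10% FBS, 0.05 mM 2-mercaptoethanol) seeded at 30% confluency and dosed the next day. After 72 h, WST-1 reagent added and absorbance at 450 nm read. IC50 from nonlinear log(inhibitor) versus response fit.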

[3] = target: T1, Protein cereblon/Bromodomain-containing protein 4; experiment: Induction of CRBN-mediated BRD4 degradation in human 22RV1 cells in presence of proteasome inhibitor bortezomib by immunoblotting analysis; type: cell-based
[4] = target: Protein cereblon/Zinc finger protein Aiolos (Homo sapiens) (UniProt Q96SW2+Q9UKT9); experiment: Induction of CRBN ubiquitin ligase-mediated IKZF3 degradation in human U266 cells up to 10 uM measured after 12 hrs by immunoblotting analysis
Sequence of Protein cereblon/Zinc finger protein Aiolos (Homo sapiens) (Q96SW2 whole entry, looked up): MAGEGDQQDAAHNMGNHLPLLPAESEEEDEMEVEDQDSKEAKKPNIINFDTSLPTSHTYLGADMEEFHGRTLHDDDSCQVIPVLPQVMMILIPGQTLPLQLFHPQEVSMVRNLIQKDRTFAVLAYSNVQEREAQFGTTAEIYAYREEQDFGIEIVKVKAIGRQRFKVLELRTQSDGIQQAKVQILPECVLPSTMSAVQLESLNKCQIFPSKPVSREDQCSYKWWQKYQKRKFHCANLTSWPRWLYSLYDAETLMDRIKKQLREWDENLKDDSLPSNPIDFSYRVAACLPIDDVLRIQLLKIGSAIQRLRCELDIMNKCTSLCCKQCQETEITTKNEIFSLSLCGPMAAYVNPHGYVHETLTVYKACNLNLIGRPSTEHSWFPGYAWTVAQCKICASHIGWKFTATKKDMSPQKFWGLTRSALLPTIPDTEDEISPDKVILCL
Sequence of Protein cereblon/Zinc finger protein Aiolos (Homo sapiens) (Q9UKT9 whole entry, looked up): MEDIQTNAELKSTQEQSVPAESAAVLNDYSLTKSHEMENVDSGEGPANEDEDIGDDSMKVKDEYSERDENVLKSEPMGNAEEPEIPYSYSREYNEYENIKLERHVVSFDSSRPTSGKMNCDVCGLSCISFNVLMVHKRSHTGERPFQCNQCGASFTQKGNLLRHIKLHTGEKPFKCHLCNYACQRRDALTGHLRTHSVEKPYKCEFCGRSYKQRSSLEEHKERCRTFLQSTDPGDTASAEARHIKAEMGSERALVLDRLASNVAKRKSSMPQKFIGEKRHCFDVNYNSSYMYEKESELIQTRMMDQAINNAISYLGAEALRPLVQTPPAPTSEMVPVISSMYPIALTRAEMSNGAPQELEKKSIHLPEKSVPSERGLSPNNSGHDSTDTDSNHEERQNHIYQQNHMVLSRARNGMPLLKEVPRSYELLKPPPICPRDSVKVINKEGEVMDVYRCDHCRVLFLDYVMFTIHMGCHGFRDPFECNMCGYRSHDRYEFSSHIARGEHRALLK

[5] = target: Protein cereblon/Bromodomain-containing protein 2 (Homo sapiens) (UniProt P25440+Q96SW2); experiment: Induction of CRBN-mediated BRD2 degradation in human 22RV1 cells up to 1000 nM measured after 24 hrs by immunoblotting analysis; type: cell-based
Sequence of Protein cereblon/Bromodomain-containing protein 2 (Homo sapiens) (P25440 whole entry, looked up): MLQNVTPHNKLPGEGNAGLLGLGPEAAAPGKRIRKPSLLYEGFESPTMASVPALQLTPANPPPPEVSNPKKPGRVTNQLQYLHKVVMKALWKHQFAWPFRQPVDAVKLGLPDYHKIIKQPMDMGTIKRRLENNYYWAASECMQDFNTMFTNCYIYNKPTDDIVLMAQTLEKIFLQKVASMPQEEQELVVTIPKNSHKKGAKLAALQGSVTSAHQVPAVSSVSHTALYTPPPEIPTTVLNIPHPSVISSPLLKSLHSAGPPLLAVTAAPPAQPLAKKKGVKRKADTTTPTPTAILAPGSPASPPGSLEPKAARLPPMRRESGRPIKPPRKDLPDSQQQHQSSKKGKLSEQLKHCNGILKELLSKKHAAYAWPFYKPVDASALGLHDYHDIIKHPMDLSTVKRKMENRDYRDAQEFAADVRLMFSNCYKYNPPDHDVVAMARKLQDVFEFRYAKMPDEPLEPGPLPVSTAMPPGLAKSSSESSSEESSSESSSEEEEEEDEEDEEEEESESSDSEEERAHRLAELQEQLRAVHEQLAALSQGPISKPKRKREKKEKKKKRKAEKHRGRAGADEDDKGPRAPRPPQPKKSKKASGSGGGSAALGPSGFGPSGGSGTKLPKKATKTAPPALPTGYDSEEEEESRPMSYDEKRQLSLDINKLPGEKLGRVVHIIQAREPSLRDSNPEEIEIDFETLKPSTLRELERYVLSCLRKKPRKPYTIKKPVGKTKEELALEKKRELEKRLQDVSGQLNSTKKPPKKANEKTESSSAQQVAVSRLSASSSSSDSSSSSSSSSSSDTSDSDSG
Sequence of Protein cereblon/Bromodomain-containing protein 2 (Homo sapiens) (Q96SW2 whole entry, looked up): as the sequence (Q96SW2 whole entry, looked up) above
How it was run: (§1)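 22Rv1 prostate cancer cells (RPMI-1640, 10% FBS) given a 24 h dose titration. Lysates in HEPES/Triton X-100 buffer with protease inhibitor, then SDS-PAGE, nitrocellulose transfer and immunoblot.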

[6] = target: Bromodomain-containing protein 4 (Homo sapiens) (UniProt O60885); experiment: Induction of BRD4 degradation in CRBN knockdown human 22RV1 cells by immunoblotting analysis
How it was run: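 22Rv1 cells transfected with CRBN siRNA or negative-control siRNA using RNAiMAX. After 48 h, degrader added for 12 h. Lysates in HEPES/Triton X-100 buffer with protease inhibitor, then SDS-PAGE and immunoblot.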

[7] = target: T1, Protein cereblon/Bromodomain-containing protein 4; experiment: Induction of CRBN-mediated BRD4 degradation in human 22RV1 cells in presence of TD-106 by immunoblotting analysis; type: cell-based
[8] = target: Protein cereblon/Bromodomain-containing protein 3 (Homo sapiens) (UniProt Q15059+Q96SW2); experiment: Induction of CRBN-mediated BRD3 degradation in human 22RV1 cells up to 1000 nM measured after 24 hrs by immunoblotting analysis; type: cell-based; how it was run: as §1
Sequence of Protein cereblon/Bromodomain-containing protein 3 (Homo sapiens) (Q15059 2-726 limits assumed): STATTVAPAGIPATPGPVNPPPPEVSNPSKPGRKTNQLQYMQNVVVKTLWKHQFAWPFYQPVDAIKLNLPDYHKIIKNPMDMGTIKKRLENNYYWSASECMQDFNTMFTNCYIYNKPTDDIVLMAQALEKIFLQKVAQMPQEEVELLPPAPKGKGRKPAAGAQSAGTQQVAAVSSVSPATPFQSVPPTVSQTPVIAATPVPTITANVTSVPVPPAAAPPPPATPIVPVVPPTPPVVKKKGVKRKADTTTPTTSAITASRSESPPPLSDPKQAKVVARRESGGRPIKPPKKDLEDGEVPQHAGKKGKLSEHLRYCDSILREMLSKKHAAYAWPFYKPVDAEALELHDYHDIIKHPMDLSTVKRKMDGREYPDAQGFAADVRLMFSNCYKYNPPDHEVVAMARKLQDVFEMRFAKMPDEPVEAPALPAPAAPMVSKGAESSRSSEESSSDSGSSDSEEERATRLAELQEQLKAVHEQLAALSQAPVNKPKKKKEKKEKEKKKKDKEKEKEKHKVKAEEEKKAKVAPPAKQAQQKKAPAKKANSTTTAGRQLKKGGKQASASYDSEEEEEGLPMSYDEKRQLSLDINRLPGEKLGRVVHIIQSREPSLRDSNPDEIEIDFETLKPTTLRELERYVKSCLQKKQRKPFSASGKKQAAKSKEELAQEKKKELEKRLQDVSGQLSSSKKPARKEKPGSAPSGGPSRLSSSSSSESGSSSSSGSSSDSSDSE
Sequence of Protein cereblon/Bromodomain-containing protein 3 (Homo sapiens) (Q96SW2 whole entry partner): as the sequence (Q96SW2 whole entry, looked up) above

[9] = target: T1, Protein cereblon/Bromodomain-containing protein 4; experiment: Induction of CRBN-mediated BRD4 degradation in human 22RV1 cells in presence of neddylation inhibitor MLN4924 by immunoblotting analysis; type: cell-based
[10] = target: T1, Protein cereblon/Bromodomain-containing protein 4; experiment: Induction of CRBN-mediated BRD4 degradation in human 22RV1 cells in presence of JQ1 by immunoblotting analysis; type: cell-based
[11] = system: CWR22R; experiment: Antiproliferative activity against human 22Rv1 cells after 72 hrs by CelTiter-Glo reagent-based luminescence assay; type: functional; settings: 22Rv1, 72 h
How it was run: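 22Rv1 cells, 15,000 per well, exposed to compound at indicated concentrations for 72 hr. Viability read by CellTiter-Glo luminescence; relative growth versus DMSO-treated control. IC50 from nonlinear log(inhibitor) versus response fit.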

[12] = target: T1, Protein cereblon/Bromodomain-containing protein 4; experiment: Induction of Xpress-tagged CRBN (unknown origin)/FALG-tagged BRD4 (unknown origin) protein-protein interaction by immunoblotting analysis; type: protein assay
How it was run: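 Cells co-transfected with Xpress-CRBN and FLAG-BRD4 using X-tremeGENE HP. Lysates incubated with anti-FLAG magnetic beads, 4 °C for 3 h. Beads washed in lysis buffer and 500 mM NaCl wash buffer, eluted in SDS sample buffer, and immunoblotted.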

[13] = Toxicity in CB-17/IcrCri SCID mouse xenografted with human TMD8 cells assessed as adverse effect at 50 mg/kg, ip qd for 14 days; type: organism-based; settings: in vivo, 336 h
How it was run: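 TMD8 subcutaneous xenografts in female CB-17/IcrCri-scid mice dosed i.p. at 50 mg/kg daily for 14 days in 20% PEG 400 / 3% Tween 80 in PBS, starting at about 150 mm3 tumours. Animals observed daily for signs of morbidity or mortality.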

[14] = Toxicity in CB-17/IcrCri SCID mouse xenografted with human TMD8 cells assessed as change in body weight at 50 mg/kg, ip qd for 14 days measured twice weekly during compound dosing; type: organism-based; settings: in vivo, 336 h
[15] = system: TMD8; experiment: Antitumor activity against human TMD8 cells xenografted in CB-17/IcrCri SCID mouse assessed as tumor growth inhibition at 50 mg/kg, ip qd for 14 days measured during compound dosing; type: functional, organism-based
How it was run: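 Female CB-17/IcrCri-scid mice carried subcutaneous TMD8 tumours in the right flank. Dosing began at about 150 mm3 mean tumour volume: 50 mg/kg i.p. once daily for 14 days in 20% PEG 400 / 3% Tween 80 in PBS, with DMSO as control. Calipers twice weekly; volume = length x width² x 0.5. Mean ± SE, n = 6.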

T1 sequence (Q96SW2 whole entry, looked up, other chains not shown): as the sequence (Q96SW2 whole entry, looked up) above

Cc1sc2c(c1C)C(c1ccc(Cl)cc1)=N[C@@H](CC(=O)Nc1ccc(OCCOCCOCCNc3cccc4nnn(C5CCC(=O)NC5=O)c(=O)c34)cc1)c1nnc(C)n1-2 (some centres not stated)
DC50 [1]: 3.3 nM

Nc1cccc2c1C(=O)N(C1CCC(=O)NC1=O)C2=O (configuration not stated) [POMALIDOMIDE]
CC50 [2]: 35 nM

Cc1sc2c(c1C)C(c1ccc(Cl)cc1)=N[C@@H](CC(=O)Nc1cccc(OCCOCCOCCNc3cccc4nnn(C5CCC(=O)NC5=O)c(=O)c34)c1)c1nnc(C)n1-2 (some centres not stated)
Activity [3]: inactive | Activity [4]: Active | Activity [5]: Active | Activity [6]: inactive | Activity [7]: inactive | Activity [8]: Active | DC50 [1]: 0.32 nM | Activity [9]: inactive | Activity [10]: inactive | CC50 [11]: 20.1 nM | Activity [12]: Active

Nc1cccc2nnn(C3CCC(=O)NC3=O)c(=O)c12 (configuration not stated)
Activity [13]: Non-Toxic | CC50 [2]: 39 nM | Activity [14]: Non-Toxic | TGI [15]: Active
